Experimental data reported in ChEMBL document CHEMBL1137710, “Synthesis and in vitro antitumor activity of new quinoxaline derivatives” (2009).

What was measured:
Format in all cases: functional
[1] = tested on: T47D; test: Growth inhibition of human T47D cells after 48 hrs by sulforhodamine B assay; details: for CC50: read-out: pLC50 (the source's name) (converted); for TGI: read-out: pTGI (converted)
In short: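 Run in the NCI 60-human-tumour-cell-line panel, tested over a 5-log dose range. Dose–response curves gave three values per cell line, each as a log10 molar concentration: GI50 (50% inhibition of net cell growth), TGI (total inhibition of net growth) and LC50 (50% net cell death). The mean graph midpoint is the arithmetic mean over all lines, with insensitive lines entered at the highest concentration tested.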

[2] = tested on: HT-29; test: Growth inhibition of human HT-29 cells after 48 hrs by sulforhodamine B assay; details: HT-29, 48 h; for TGI: read-out: pTGI (converted)
In short: (§1)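 NCI 60-human-tumor-cell-line panel, with compounds tested over a 5-log dose range. Values are taken from dose-response curves as log10 molar concentrations: GI50 is 50% net growth inhibition, TGI is total growth inhibition, and LC50 is 50% net cell death.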

[3] = tested on: MDA-N; test: Growth inhibition of human MDA-N cells after 48 hrs by sulforhodamine B assay; details: for CC50: read-out: pLC50 (the source's name) (converted); for TGI: read-out: pTGI (converted)
[4] = tested on: HCC 2998; test: Growth inhibition of human HCC2998 cells after 48 hrs by sulforhodamine B assay; details: HCC 2998, 48 h; for TGI: read-out: pTGI (converted); in short: as §1

SMILES	GI50 [1] [µM]	CC50 [1] [µM]	TGI [1] [µM]	GI50 [2] [µM]	LC50 [2] [µM]	TGI [2] [µM]	GI50 [3] [µM]	CC50 [3] [µM]	TGI [3] [µM]	GI50 [4] [µM]	TGI [4] [µM]	LC50 (50% net cell kill) [4] [µM]
Nc1cc(N)c2nc(-c3ccccc3)c(Oc3ccc(Cl)c(Cl)c3)nc2c1	24.5	> 100	79.4	–	–	–	–	–	–	–	–	–
Nc1cc(N)c2nc(-c3ccccc3)c(Sc3ccc(Cl)c(Cl)c3)nc2c1	13.2	> 100	> 100	–	–	–	–	–	–	–	–	–
Nc1cc(N)c2nc(-c3ccccc3)c(Sc3ccc(F)cc3)nc2c1	–	–	–	17.8	> 100	45.7	–	–	–	–	–	–
COc1ccc(Oc2nc3cc(N)cc(N)c3nc2-c2ccccc2)cc1	15.1	> 100	97.7	39.8	> 100	> 100	35.5	> 100	> 100	–	–	–
COc1cc(OC)cc(Oc2nc3cc(N)cc(N)c3nc2-c2ccccc2)c1	2.34	51.3	9.12	4.37	–	17.8	–	–	–	2.51	13.8	–
COc1cc(CNc2nc3cc(N)cc(N)c3nc2-c2ccccc2)cc(OC)c1OC	–	–	–	8.71	43.7	19.5	–	–	–	–	–	–
Nc1cc(N)c2nc(-c3ccccc3)c(NCc3ccc(F)cc3)nc2c1	–	–	–	3.16	> 100	12.6	–	–	–	–	–	–
COc1ccc(CNc2nc3cc(N)cc(N)c3nc2-c2ccccc2)cc1	2.82	72.4	11	24.5	> 100	60.3	14.1	53.7	27.5	21.9	51.3	> 100
COc1ccc(CNc2nc3cc(N)cc(N)c3nc2-c2ccccc2)cc1OC	4.47	> 100	> 100	1.86	> 100	24.5	–	–	–	22.9	56.2	> 100
COc1ccc(Sc2nc3cc(N)cc(N)c3nc2-c2ccccc2)cc1	> 100	> 100	> 100	–	–	–	–	–	–	–	–	–
Nc1cc(N)c2nc(-c3ccccc3)c(Oc3ccc(F)cc3)nc2c1	–	–	–	22.9	> 100	51.3	–	–	–	–	–	–
Nc1cc(N)c2nc(-c3ccccc3)c(NCc3ccc(Cl)c(Cl)c3)nc2c1	19.5	> 100	55	–	–	–	–	–	–	–	–	–
COc1cc(CNc2nc3cc(N)cc(N)c3nc2-c2ccccc2)cc(OC)c1	1.66	> 100	4.57	8.13	> 100	44.7	2.34	> 100	5.25	–	–	–
